Laboratory results published in ChEMBL document CHEMBL4699636, “Novel 2,7-Diazaspiro[4,4]nonane Derivatives to Inhibit Mouse and Human Osteoclast Activities and Prevent Bone Loss in Ovariectomized Mice without Affecting Bone Formation” (J Med Chem, 2020).
Calls of active or inactive are those of the source. The rule behind the calls is not given here.

Experiments:
[1] = Toxicity in C57BL6/J mouse model of OVX-induced bone loss assessed as effect on bone formation by measuring mineralizing surface per trabecular bone surface level in femoral metaphysis at 20 mg/kg, ip QD for 4 weeks by histomorphometry (27.90 +/ 8.22 %); format: organism-based; conditions: in vivo, 672 h
[2] = test system: Osteoclast (Homo sapiens); test: Inhibition of resorption activity of human peripheral blood cell-derived osteoclasts incubated for 48 hrs by Kossa-staining based assay
Mus musculus [3] = test: Antiosteoporotic activity in C57BL6/J mouse model of OVX-induced bone loss assessed as trabecular separation level in femoral metaphysis at 20 mg/kg, ip QD for 4 weeks by histomorphometry (319.80 +/- 106.52 um); format: functional
Outline: (§1)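 OVX mice, 12 weeks old, ip 20 mg/kg q.d. or b.i.d. for 4 weeks in CMC/Tween 80 vehicle. Distal right femur taken day 28. Static trabecular parameters measured on one 4-µm Masson-Goldner trichrome section, ROI 0.75 mm². n=10 per group, 9 in OVX+vehicle.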

[4] = Toxicity in C57BL6/J mouse model of OVX-induced bone loss assessed as effect on bone formation by measuring osteoblast surface per trabecular bone surface level in femoral metaphysis at 20 mg/kg, ip BID for 4 weeks by histomorphometry (5.03 +/ 2.92 %); format: organism-based; conditions: in vivo, 672 h; outline: as §1
Osteoclast = test: Inhibition of resorption activity of mouse peripheral blood cell-derived osteoclasts at 5-10 uM incubated for 48 hrs by Kossa-staining based assay; format: functional, tissue-based; conditions: dose microM 5-10, time 48.0 hrs, in the assay text read “bone marrow-derived” for “peripheral blood cell-derived”
Outline: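 Osteoclasts from C57BL/6J mouse bone marrow, M-CSF then M-CSF 30 ng/mL plus RANKL 100 ng/mL. Day-3 cells reseeded on calcium phosphate-coated wells, compound added next day in 0.5% DMSO for 48 h, 8 wells per condition. 4 wells TRAP-stained for osteoclast counts, 4 von Kossa-stained for resorbed area. Activity expressed as resorption normalized to osteoclast number.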

Mus musculus [5] = test: Antiosteoporotic activity in C57BL6/J mouse model of OVX-induced bone loss assessed as trabecular bone volume per tissue volume level in tibial metaphysis at 20 mg/kg, ip QD for 4 weeks by microCT analysis (17.49 +/- 2.91 %); format: functional
Mus musculus [6] = test: Antiosteoporotic activity in C57BL6/J mouse model of OVX-induced bone loss assessed as cortical thickness level in tibial diaphysis at 20 mg/kg, ip BID for 4 weeks by microCT analysis (179.27 +/- 7.57 um); format: functional
Mus musculus [7] = test: Antiosteoporotic activity in C57BL6/J mouse model of OVX-induced bone loss assessed as degree of anisotropy (range 0-1) level in tibial metaphysis at 20 mg/kg, ip QD for 4 weeks by microCT analysis (0.53 +/- 0.07); format: functional
[8] = Toxicity in C57BL6/J mouse model of OVX-induced bone loss assessed as effect on bone formation by measuring osteoblast surface per trabecular bone surface level in femoral metaphysis at 20 mg/kg, ip QD for 4 weeks by histomorphometry (5.03 +/ 2.92 %); format: organism-based; conditions: in vivo, 672 h; outline: as §1
[9] = Toxicity in C57BL6/J mouse model of OVX-induced bone loss assessed as effect on bone formation by measuring mineralizing surface per trabecular bone surface level in femoral metaphysis at 20 mg/kg, ip BID for 4 weeks by histomorphometry (27.90 +/ 8.22 %); format: organism-based; conditions: in vivo, 672 h
Mus musculus [10] = test: Antiosteoporotic activity in C57BL6/J mouse model of OVX-induced bone loss assessed as serum CTX-1 level […] at 20 mg/kg, ip QD for 4 weeks (165.38 +/- 54.93 %); format: functional
Mus musculus [11] = test: Antiosteoporotic activity in C57BL6/J mouse model of OVX-induced bone loss assessed as structure model index level in tibial metaphysis at 20 mg/kg, ip BID for 4 weeks by microCT analysis (1.92 +/- 0.19); format: functional; conditions: dose […]
[12] = biological target: Dedicator of cytokinesis protein 5 (Homo sapiens, UniProt Q9H7D0); test: Inhibition of C-terminal 6-histidine tagged human DOCK5 (1212 to 1642 residues) expressed in Escherichia coli assessed as reduction in nucleotide exchange efficiency at 20 to 60 uM by N-methylanthraniloyl-GDP fluorescence based nucleotide exchange assay; conditions: dose microM 20-60
Outline: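 Mant-GDP-loaded His-tagged human RAC1 at 2.0 µM with 100 nM DOCK5 (residues 1212-1642) or TRIOGEF1 (R1232-T1550), both E. coli-expressed. Buffer: 50 mM Tris pH 8, 300 mM NaCl, 2 mM MgCl2, 1 mM DTT, 1% DMSO, 25 °C. Reaction started with 100 µM GTP. Fluorescence decay read at ex 360/em 440 nm, kobs by single-exponential fit, compound at 0, 20 or 60 µM, duplicates, as % of activity.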

[13] = Toxicity in C57BL6/J mouse model of OVX-induced bone loss assessed as effect on bone formation by measuring osteocalcin level at 20 mg/kg, ip BID for 4 weeks […]; format: organism-based; conditions: in vivo, 672 h
Mus musculus [14] = test: Antiosteoporotic activity in C57BL6/J mouse model of OVX-induced bone loss assessed as trabecular bone volume per tissue volume level in femoral metaphysis at 20 mg/kg, ip QD for 4 weeks by histomorphometry (11.67 +/- 2.37%); format: functional; outline: as §1
[15] = Toxicity in C57BL6/J mouse model of OVX-induced bone loss assessed as effect on osteoclast numbers per bone perimeter at 20 mg/kg, IP QD for 4 weeks; format: organism-based; conditions: in vivo, 672 h; outline: as §1
[16] = Toxicity in C57BL6/J mouse model of OVX-induced bone loss assessed as effect on bone formation by measuring bone formation rate per trabecular bone surface level in femoral metaphysis at 20 mg/kg, ip QD for 4 weeks by histomorphometry ([…]); format: organism-based; conditions: in vivo, 672 h
[17] = Toxicity in C57BL6/J mouse model of OVX-induced bone loss assessed as effect on bone formation by measuring mineralizing mineral apposition rate level in femoral metaphysis at 20 mg/kg, ip BID for 4 weeks by histomorphometry (1.62 +/ 0.21 um/d (lcm)); format: organism-based; conditions: in vivo, 672 h

Dedicator of cytokinesis protein 5, sequence (Q9H7D0 whole entry, the tested form may be a part): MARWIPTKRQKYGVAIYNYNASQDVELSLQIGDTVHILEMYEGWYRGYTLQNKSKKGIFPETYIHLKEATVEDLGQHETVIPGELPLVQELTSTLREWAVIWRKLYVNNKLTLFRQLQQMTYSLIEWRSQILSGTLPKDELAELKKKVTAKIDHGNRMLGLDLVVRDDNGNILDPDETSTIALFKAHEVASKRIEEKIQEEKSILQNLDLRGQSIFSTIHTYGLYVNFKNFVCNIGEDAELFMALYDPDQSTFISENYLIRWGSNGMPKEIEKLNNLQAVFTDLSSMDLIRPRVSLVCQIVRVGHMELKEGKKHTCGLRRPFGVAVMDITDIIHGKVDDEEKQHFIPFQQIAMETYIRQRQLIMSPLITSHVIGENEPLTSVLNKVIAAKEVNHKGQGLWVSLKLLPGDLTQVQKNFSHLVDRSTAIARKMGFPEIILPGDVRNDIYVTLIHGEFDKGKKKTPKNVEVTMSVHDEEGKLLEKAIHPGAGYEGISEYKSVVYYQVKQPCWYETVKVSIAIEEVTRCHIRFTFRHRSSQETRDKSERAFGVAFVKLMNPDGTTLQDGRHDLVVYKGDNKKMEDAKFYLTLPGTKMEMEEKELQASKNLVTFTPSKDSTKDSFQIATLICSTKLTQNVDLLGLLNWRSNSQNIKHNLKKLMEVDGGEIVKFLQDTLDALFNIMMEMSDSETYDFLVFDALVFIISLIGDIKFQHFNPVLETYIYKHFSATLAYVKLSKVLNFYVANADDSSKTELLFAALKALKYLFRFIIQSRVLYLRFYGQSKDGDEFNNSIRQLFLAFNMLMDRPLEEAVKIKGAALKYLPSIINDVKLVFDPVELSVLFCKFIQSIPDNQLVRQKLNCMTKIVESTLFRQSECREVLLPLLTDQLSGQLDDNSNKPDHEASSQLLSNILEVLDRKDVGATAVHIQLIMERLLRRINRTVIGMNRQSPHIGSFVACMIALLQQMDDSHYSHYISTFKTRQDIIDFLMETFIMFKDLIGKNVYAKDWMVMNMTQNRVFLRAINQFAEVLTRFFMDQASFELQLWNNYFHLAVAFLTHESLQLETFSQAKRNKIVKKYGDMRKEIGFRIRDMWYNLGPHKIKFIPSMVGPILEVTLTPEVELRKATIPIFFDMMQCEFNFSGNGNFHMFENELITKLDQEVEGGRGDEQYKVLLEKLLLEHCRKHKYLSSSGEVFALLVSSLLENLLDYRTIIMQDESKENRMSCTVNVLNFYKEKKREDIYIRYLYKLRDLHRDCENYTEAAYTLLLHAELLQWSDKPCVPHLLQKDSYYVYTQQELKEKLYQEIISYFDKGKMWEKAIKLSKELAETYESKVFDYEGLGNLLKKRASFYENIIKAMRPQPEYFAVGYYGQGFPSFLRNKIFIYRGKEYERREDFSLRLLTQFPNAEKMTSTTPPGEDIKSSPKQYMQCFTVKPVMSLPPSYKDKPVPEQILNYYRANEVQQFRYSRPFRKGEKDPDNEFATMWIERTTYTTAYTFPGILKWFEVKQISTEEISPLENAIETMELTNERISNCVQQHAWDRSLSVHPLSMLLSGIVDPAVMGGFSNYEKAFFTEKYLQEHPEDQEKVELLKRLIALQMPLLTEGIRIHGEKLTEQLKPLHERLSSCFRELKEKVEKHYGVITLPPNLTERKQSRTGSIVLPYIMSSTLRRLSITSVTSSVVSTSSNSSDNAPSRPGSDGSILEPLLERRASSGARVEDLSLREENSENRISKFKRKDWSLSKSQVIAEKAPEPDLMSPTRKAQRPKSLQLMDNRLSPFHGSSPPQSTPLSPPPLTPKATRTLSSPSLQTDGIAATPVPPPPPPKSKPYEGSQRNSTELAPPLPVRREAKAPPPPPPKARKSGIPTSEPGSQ

SMILES: O=S1(=O)N(c2ccccc2)C[C@H](O)[C@]12CCN(Cc1ccc(Cl)cc1)C2 (racemic)
- Activity [1]: 27.7%
- IC50 [2]: 3.44 µM
- Activity (Mus musculus [3]): 318.42 um
- Activity [4]: 4.01%
- inhibition (Osteoclast): Active
- Activity (Mus musculus [5]): 19.48%
- Activity (Mus musculus [6]): 193.5 um
- Activity_index (Mus musculus [7]): 0.5
- Activity [8]: 3.57%
- Activity [9]: 26.07%
- Activity (Mus musculus [10]): 153.3%
- Activity_index (Mus musculus [11]): 1.48
- inhibition [12]: 45%
- Activity [13]: 109.97%
- Activity (Mus musculus [14]): 12.02%
- Activity [15]: Non-Toxic
- Activity [16]: 184.98 um3/um2/yr
- Activity [17]: 1.65 micrometer/day
